{
  "source": "paper PMC12297526",
  "about": "(Communications Chemistry, 2025)",
  "key": {"[1]": {"conditions": "0.1 M KCl; ref 4 (supplement), 15; cited from earlier work"}, "[2]": {"conditions": "cited from earlier work; for pMn: 11 (supplement), 8, 17, 18, 34"}, "Zn": {"test": "Zn", "assay_type": "physicochemical", "conditions": "pH = 6.0, 25 mM Zn(II), 37 °C, 1 mM complex; mean ± SD, n = 3"}, "Solubility in pure water": {"test": "Solubility in pure water", "assay_type": "physicochemical", "conditions": "25 °C"}, "[3]": {"conditions": "20 MHz, 298 K; cited from earlier work"}, "[4]": {"test": "log P estimation by UPLC retention time", "assay_type": "physicochemical", "conditions": "estimated from UPLC retention time with calibration standards", "method_in_brief": "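Complexes and standards (DMSO, DMF, pyridine, phenol, nitrobenzene) run on reversed-phase UPLC. C18, 2.5 μm, 2.1 × 100 mm column; 10 mM ammonium acetate/ACN gradient at 0.4 mL min−1. Calibration of log TR against known log P for the standards; complex log P read from its retention time.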"}, "normal BALB/c mice": {"test_system": "normal BALB/c mice", "test": "In vivo T1-weighted MRI of normal mice, 3.0 T clinical scanner", "conditions": "intravenous, 0.05 mmol kg^−1", "method_in_brief": "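Male BALB/c mice (25 ± 3 g) anaesthetised with avertin (0.6 mL per 20 g) and imaged in a mouse coil at 3.0 T. Coronal and transverse T1-weighted baseline scans taken, then complex given i.v. in PBS pH 7.4 at 0.05 mmol kg−1 and scanning continued ~30 min. Relative enhancement = (SIpost – SIpre)/SIpre × 100% from ROIs on liver and kidney.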"}, "[5]": {"conditions": "pH 7.4, 25 °C, [Cu(II)] = 10^-5 M; cited from earlier work"}, "[6]": {"test": "pH-potentiometric titration, thermodynamic stability constants of Mn", "assay_type": "physicochemical", "conditions": "for log KMnL: I = 0.1 M KCl, 25 °C, mean ± SD, n = 3", "method_in_brief": "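Ligand and Mn(II) (1.05:1 molar) in 0.1 M KCl titrated with 0.5 M NaOH from pH 1.7 to 12.0 at 25 °C under nitrogen. MnCl2 stock held at pH 6 and calibrated by ICP-MS. Data fitted for stability constants and speciation; titrations in triplicate. pMn calculated at pH 7.4.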"}, "[7]": {"conditions": "complexes with heptadentate ligands"}},
  "note": "Where two headings read alike, the source gives them in different places.",
  "data": [
    {"compound": "O=C(O)CN1CCNCCN(CC(=O)O)CCNCC1", "note": "[1,7-DO2A]", "values": [
      {"measurement": "Σ log KiH", "setting": "[1]", "value": 28.05}
    ]},
    {"compound": "O=C(O)CN1CCNCCN(CC(=O)O)CCN(CC(=O)O)CC1", "note": "[DO3A]", "values": [
      {"measurement": "log KMnL", "setting": "[2]; [7]", "value": 16.55}
    ]},
    {"compound": "CCOc1ccc(C[C@@H](CN(CCN(CC(=O)[O-])CC(=O)[O-])CC(=O)[O-])N(CC(=O)[O-])CC(=O)[O-])cc1.[Gd+3].[Na+].[Na+]", "note": "[Gd(EOB-DTPA)]", "values": [
      {"measurement": "t1/2 (dissociation half-life)", "setting": "Zn", "value": 0.25, "unit": "h"}
    ]},
    {"compound": "O=C([O-])CN1CCNCCNCCN(CC(=O)[O-])CC1.[Mn+2]", "note": "[Mn(1,4-DO2A)]", "values": [
      {"measurement": "log KMnL", "setting": "[2]; introduction, Mn(1,4-DO2A) vs Mn(NOTA)", "value": 16.1},
      {"measurement": "Solubility", "setting": "Solubility in pure water", "value": 260, "unit": "mg/mL"},
      {"measurement": "^20r1 (relaxivity)", "setting": "[3]", "value": 2.1, "unit": "mM⁻¹ s⁻¹"},
      {"measurement": "log P", "setting": "[4]", "value": 0.57},
      {"measurement": "excretion route / organ preference seen by MRI", "setting": "normal BALB/c mice", "value": "predominantly excreted through the renal route"},
      {"measurement": "half-life (t1/2)", "setting": "[5]", "value": 48, "unit": "h"},
      {"measurement": "log KMnL", "setting": "[6]", "value": 15.5},
      {"measurement": "pMn", "setting": "[6]; pH 7.4, [Mn(II)] = [L] = 10^−5 M", "value": 7.20}
    ]},
    {"compound": "O=C([O-])CN1CCNCCN(CC(=O)[O-])CCNCC1.[Mn+2]", "note": "[Mn(1,7-DO2A)]", "values": [
      {"measurement": "log P", "setting": "[4]", "value": 0.47},
      {"measurement": "log KMnL", "setting": "[6]", "value": 14.7}
    ]},
    {"compound": "O=C([O-])CN1CCNCCN(CC(=O)[O-])Cc2cccc(n2)C1.[Mn+2]", "note": "[Mn(3,9-PC2A)]", "values": [
      {"measurement": "pMn", "setting": "[2]; 0.15 M NaCl", "value": 8.64},
      {"measurement": "log KMnL", "setting": "[2]; 0.15 M NaCl, 11 (supplement), 17", "value": 17.09},
      {"measurement": "half-life (t1/2)", "setting": "[5]", "value": 21, "unit": "h"}
    ]},
    {"compound": "O=C(O)CN1CCN(CC(=O)O)Cc2cccc(n2)CN(CC(=O)O)CC1", "note": "[PCTA]", "values": [
      {"measurement": "log KMnL", "setting": "[2]; [7]", "value": 16.83}
    ]},
    {"compound": "Mn(EDTA)", "values": [
      {"measurement": "pMn", "setting": "[2]; 0.15 M NaCl", "value": 7.83},
      {"measurement": "half-life (t1/2)", "setting": "[5]", "value": 0.08, "unit": "h"}
    ]}
  ]
}
